# Results pooled from the literature.
# Protocols differ between the studies behind these lines.
# PTGS1: Prostaglandin G/H synthase 1 (PTGS1, Homo sapiens, UniProt P23219)
# BDKRB1: B1 bradykinin receptor (BDKRB1, Homo sapiens, UniProt P46663)
# CCKBR: Gastrin/cholecystokinin type B receptor (CCKBR, Homo sapiens, UniProt P32239)
# FAAH: Fatty-acid amide hydrolase 1 (FAAH, Homo sapiens, UniProt O00519)
# MTNR1A: Melatonin receptor type 1A (MTNR1A, Homo sapiens, UniProt P48039)
# MMP3: Stromelysin-1 (MMP3, Homo sapiens, UniProt P08254)
# ROCK1: Rho-associated protein kinase 1 (ROCK1, Homo sapiens, UniProt Q13464)
Compound,target,test,conditions,inhibition
C[C@H](C(=O)N[C@H]1COc2ccccc2[C@@H]1S(C)(=O)=O)c1ccc(F)cc1,PTGS1,"enzyme activity, inhibitor",10 µM,-24%
COc1cc(Nc2ncc(F)c(Nc3ccc4c(n3)NC(=O)C(C)(C)O4)n2)cc(OC)c1OC,"Serine/threonine-protein kinase SIK3 (SIK3, Homo sapiens, UniProt Q9Y2K2)","binding, competition with immobilised ligand",10 µM,35%
COCc1c(-c2cc3cc(C)cc(OC)c3s2)c2c(N)ncnn2c1CN1CCNC(=O)C1,"Tyrosine-protein kinase receptor Tie-1 (TIE1, Homo sapiens, UniProt P35590)","cell-free assay, competition with immobilised ligand",1 µM,83%
CC(C)N1CCC[C@H]1CNC(=O)c1cn(C2CCCC2)c(=O)c2c1c1ccccc1n2C,BDKRB1,"ligand displacement, radioligand",10 µM,12%
c1ccc(C(NCCNC(c2ccccc2)c2ccccc2)c2ccccc2)cc1,CCKBR,cell-free assay,10 µM,33%
CN(C(=O)Oc1nsnc1N1CCCCC1)c1ccc(Cl)cc1,FAAH,"enzyme activity, inhibitor","10 µM, cell membranes",16%
CC(C)Cn1cnc2c(N)nc3ccccc3c21,MTNR1A,"ligand displacement, radioligand",10 µM,32%
Cc1cccc(N(C)C(=O)Oc2nsnc2N2CCCCC2)c1,FAAH,"enzyme activity, inhibitor","10 µM, cell membranes",9%
O=C(Cc1c[nH]c2cc(Cl)ccc12)N1CCC(n2ccnc2)CC1,"Trypanothione synthetase (Trypanosoma cruzi, UniProt Q9GT49)","enzyme activity, inhibitor, absorbance",25 µM,6.2%
Cn1cc(-c2cccc(N3CCc4c(sc5c4CC(C)(C)C5)C3=O)c2CO)cc(Nc2ccncn2)c1=O,"Mitogen-activated protein kinase kinase kinase 8 (MAP3K8, Homo sapiens, UniProt P41279)","enzyme activity, inhibitor",1 µM,16%
COc1ccc(S(=O)(=O)N(CC(=O)NO)CC(C)C)cc1,MMP3,"enzyme activity, inhibitor",1 µM,100%
C#Cc1n[nH]c2c(-c3cn(C(C)c4ccccn4)c(=O)[nH]c3=O)cc(F)cc12 (centres unmarked),ROCK1,"enzyme activity, inhibitor",1 µM,-2.6%
Cn1cc(-c2cc(F)cc(N3CCn4c(cc5c4CCCC5)C3=O)c2CO)cc(Nc2ccc(N3CCN(C4COC4)CC3)cn2)c1=O,"Aurora kinase A (AURKA, Homo sapiens, UniProt O14965)","enzyme activity, inhibitor",0.1 µM,10%
CN(CCN1CCC(OC(=O)Nc2ccccc2-c2ccccc2)CC1)C(=O)c1ccc(CN2CCC(C(N)=O)CC2)cc1,CCKBR,"ligand displacement, radioligand",1 µM,-9%
N=C(N)c1ccc2cc(OC(=O)c3ccc(N=C(N)N)cc3)ccc2c1,MMP3,"enzyme activity, inhibitor",10 µM,0%
OC(c1ccc(F)cc1)C(F)(F)CCN1CCC(O)(c2ccc(Cl)cc2)CC1 (racemic),"Sigma intracellular receptor 2 (Tmem97, Rattus norvegicus, UniProt Q5U3Y7)","ligand displacement, radioligand",10 µM,> 50%
C#Cc1n[nH]c2c(-c3cn([C@@H](C)c4ccccc4)c(=O)[nH]c3=O)cc(F)cc12,ROCK1,"enzyme activity, inhibitor",0.1 µM,3.5%
COCCN(CCOC)C(=O)[C@@]12C[C@@H]1[C@@H](n1cnc3c(NC(C4CC4)C4CC4)nc(Cl)nc31)[C@H](O)[C@@H]2O,"5-hydroxytryptamine receptor 2C (HTR2C, Homo sapiens, UniProt P28335)","ligand displacement, radioligand",10 µM,38%
CCN(C(=O)Oc1nsnc1N1CCCCC1)c1ccccc1,FAAH,"enzyme activity, inhibitor","10 µM, cell membranes",24%
Cc1ncc(C)n2nc(/C=C/c3nc(N4CCCC4)cc(N4CCOCC4)n3)nc12,PTGS1,"enzyme activity, inhibitor",10 µM,10%
CN(C(=O)Oc1nsnc1N1CCCCC1)c1cccc([N+](=O)[O-])c1,FAAH,"enzyme activity, inhibitor","10 µM, cell membranes",11%
COc1ccc(S(=O)(=O)N2CCCCC2)cc1C,BDKRB1,"ligand displacement, radioligand",10 µM,< 30%
CN(C(=O)Oc1nsnc1N1CCCCC1)c1ccc([N+](=O)[O-])cc1,FAAH,"enzyme activity, inhibitor","10 µM, cell membranes",19%
CC(C)C[C@H](NC(=O)[C@H](Cc1ccccc1)NC(=O)c1cnccn1)B(O)O,"Complement C1r subcomponent (Homo sapiens, UniProt P00736)","enzyme activity, inhibitor",33 µM,44.5%
Cc1cc(C)c(N(C)C(=O)Oc2nsnc2N2CCCCC2)c(C)c1,FAAH,"enzyme activity, inhibitor","10 µM, cell membranes",7%
O=C(Nc1cccnn1)N1CCN([C@@H]2CCOc3cc(C(F)(F)F)ccc32)CC1,PTGS1,"enzyme activity, inhibitor",20 µM,1%
CN(C(=O)Oc1nsnc1N1CCCCC1)c1ccccc1[N+](=O)[O-],FAAH,"enzyme activity, inhibitor","10 µM, cell membranes",46%
CCOC(=O)c1ccc(OC(=O)CCCCCNC(=N)N)cc1,"Ubiquitin carboxyl-terminal hydrolase 10 (USP10, Homo sapiens, UniProt Q14694)","enzyme activity, inhibitor",10 µM,3%
CCN(CC)CCCC[C@H](NC(=O)[C@H](CC(C)C)NC(=O)[C@H](C)NC(=O)[C@H](Cc1ccccc1)NC(=O)c1ccc(C(C)(C)C)cc1)C(=O)N[C@@H](CO)C(=O)OC,MTNR1A,"ligand displacement, radioligand",10 µM,8%
CN(C(=O)Oc1nsnc1N1CCCCC1)C1CCCCC1,FAAH,"enzyme activity, inhibitor","10 µM, cell membranes",16%
CN(C)C(=O)COC(=O)Cc1ccc(OC(=O)c2ccc(NC(=N)N)cc2)cc1,MMP3,"enzyme activity, inhibitor",10 µM,27%
Nc1ncnc2c1ncn2[C@@H]1O[C@H](C[C@@H](N)CC[C@H](N)C(=O)O)[C@@H](O)[C@H]1O,"mRNA cap guanine-N(7) methyltransferase (RNMT, Homo sapiens, UniProt O43148)","enzyme activity, inhibitor",50 µM,98.2%
